{
  "source": "ChEMBL document CHEMBL1125130",
  "about": "“4-Alkyl-1,4-dihydropyridines derivatives as specific PAF-acether antagonists” (J Med Chem, 1990)",
  "key": {"[1]": {"system": "Rattus norvegicus", "test": "Tested in vivo for ability to inhibit PAF-induced hypotension in rats by measuring the drop in mean arterial blood pressure(mmHg) after 3 minutes activity", "assay_type": "functional", "outline": "(§1)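 Male Sprague-Dawley rats (225 ± 2 g) under sodium pentobarbital (50 mg/kg ip). PAF 0.66 µg/kg injected; compounds 5 mg/kg iv given 3 min later at maximal blood pressure fall. Blood pressure changes recorded for 30 min after PAF, compared with vehicle controls (five rats per group).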"}, "[2]": {"system": "Rattus norvegicus", "test": "Tested in vivo for ability to inhibit PAF-induced hypotension in rats by measuring the drop in mean arterial blood pressure(mmHg) after 20 minutes activity", "assay_type": "functional", "outline": "as §1"}},
  "data": [
    {"smiles": "CCO/C(O)=C1/C(C)=NC(C)=C(C(=O)OCCSc2ccccc2)C1C", "note": "(configuration not stated)", "values": [
      {"measurement": "MABP", "setting": "[1]", "result": 52, "unit": "mmHg"},
      {"measurement": "MABP", "setting": "[2]", "result": 23, "unit": "mmHg"}
    ]},
    {"smiles": "CCCC1C(C(=O)OCCSCC)=C(C)N=C(C)/C1=C(/O)OCC", "note": "(configuration not stated)", "values": [
      {"measurement": "MABP", "setting": "[1]", "result": 106, "unit": "mmHg"},
      {"measurement": "MABP", "setting": "[2]", "result": 71, "unit": "mmHg"}
    ]},
    {"smiles": "CO/C(O)=C1\\C(C)=NC(C)=C(C(=O)OCCSc2ccccc2)C1C", "note": "(configuration not stated)", "values": [
      {"measurement": "MABP", "setting": "[1]", "result": 30, "unit": "mmHg"},
      {"measurement": "MABP", "setting": "[2]", "result": 14, "unit": "mmHg"}
    ]},
    {"smiles": "CCO/C(O)=C1\\C(C)=NC(C)=C(C(=O)OCCSC)C1C", "note": "(configuration not stated)", "values": [
      {"measurement": "MABP", "setting": "[1]", "result": 88, "unit": "mmHg"},
      {"measurement": "MABP", "setting": "[2]", "result": 29, "unit": "mmHg"}
    ]},
    {"smiles": "CO/C(O)=C1\\C(C)=NC(C)=C(C(=O)OCCSC)C1C", "note": "(configuration not stated)", "values": [
      {"measurement": "MABP", "setting": "[1]", "result": 51, "unit": "mmHg"},
      {"measurement": "MABP", "setting": "[2]", "result": 5, "unit": "mmHg"}
    ]},
    {"smiles": "CC1=NC(C)=C(C(=O)OCCSc2ccccc2)C(C)/C1=C(\\O)OC(C)C", "note": "(configuration not stated)", "values": [
      {"measurement": "MABP", "setting": "[1]", "result": 78, "unit": "mmHg"},
      {"measurement": "MABP", "setting": "[2]", "result": 27, "unit": "mmHg"}
    ]},
    {"smiles": "CCO/C(O)=C1\\C(C)=NC(C)=C(C(=O)OCCSC)C1CC", "note": "(configuration not stated)", "values": [
      {"measurement": "MABP", "setting": "[1]", "result": 77, "unit": "mmHg"},
      {"measurement": "MABP", "setting": "[2]", "result": 36, "unit": "mmHg"}
    ]},
    {"smiles": "CCO/C(O)=C1\\C(C)=NC(C)=C(C(=O)OCCSCC)C1C", "note": "(configuration not stated)", "values": [
      {"measurement": "MABP", "setting": "[1]", "result": 64, "unit": "mmHg"},
      {"measurement": "MABP", "setting": "[2]", "result": 18, "unit": "mmHg"}
    ]},
    {"smiles": "CCCC1C(C(=O)OCCSC)=C(C)N=C(C)/C1=C(/O)OCC", "note": "(configuration not stated)", "values": [
      {"measurement": "MABP", "setting": "[1]", "result": 101, "unit": "mmHg"},
      {"measurement": "MABP", "setting": "[2]", "result": 60, "unit": "mmHg"}
    ]},
    {"smiles": "CCSCCO/C(O)=C1\\C(C)=NC(C)=C(C(=O)OC)C1C", "note": "(configuration not stated)", "values": [
      {"measurement": "MABP", "setting": "[1]", "result": 68, "unit": "mmHg"},
      {"measurement": "MABP", "setting": "[2]", "result": 32, "unit": "mmHg"}
    ]},
    {"smiles": "CC1=NC(C)=C(C(=O)OCCSc2ccccc2)C(C)/C1=C(\\O)OCC1CCCO1", "note": "(configuration not stated)", "values": [
      {"measurement": "MABP", "setting": "[1]", "result": 63, "unit": "mmHg"},
      {"measurement": "MABP", "setting": "[2]", "result": 21, "unit": "mmHg"}
    ]}
  ]
}
